Assay results as given in ChEMBL document CHEMBL1155415, “Synthesis, characterization, and in vitro antimicrobial activities of 5-alkenyl/hydroxyalkenyl-2-phenylamine-1,3,4-oxadiazoles and thiadiazoles” (2010).
In brackets after ≈: the same amount, converted by molar mass.

How the values were obtained:
Type in all cases: functional
[1] = tested on: Escherichia coli; assay: Antibacterial activity against Escherichia coli ATCC 25922 after 24 hrs by two fold dilution technique; conditions: ATCC 25922, 24 h
Outline: (§1)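 Broth dilution MIC. Nutrient broth held log two-fold serial dilutions of compound and was inoculated with about 5 × 10⁵ c.f.u./ml of actively dividing bacteria. Incubation was 24 h at 37 °C, with growth checked visually and spectrophotometrically. MIC is the lowest concentration arresting growth.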

[2] = tested on: Escherichia coli; assay: Antibacterial activity against Escherichia coli ATCC 25922 at 30 ug after 24 hrs by disc diffusion method; conditions: ATCC 25922, 24 h, read-out: DIZ
Outline: (§2)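 Agar disc diffusion. A standard inoculum of […] c.f.u./ml (0.5 McFarland) was spread evenly on agar. 6 mm Whatman no. 1 paper discs, dry-heat sterilized (140 °C, 1 h), were soaked in test compound and placed on nutrient agar. Plates were inverted and incubated 24 h at 37 °C. Read-out: diameter of the inhibition zone.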

[3] = tested on: Staphylococcus aureus; assay: Antibacterial activity against Staphylococcus aureus ATCC 25923 after 24 hrs by two fold dilution technique; conditions: ATCC 25923, 24 h; outline: as §1
[4] = tested on: Pseudomonas aeruginosa; assay: Antibacterial activity against Pseudomonas aeruginosa ATCC 27853 after 18 to 24 hrs
[5] = tested on: Staphylococcus aureus; assay: Antibacterial activity against Staphylococcus aureus ATCC 25923 after 18 to 24 hrs
[6] = tested on: Pseudomonas aeruginosa; assay: Antibacterial activity against Pseudomonas aeruginosa ATCC 27853 at 30 ug after 24 hrs by disc diffusion method; conditions: ATCC 27853, 24 h, read-out: DIZ; outline: as §2
[7] = tested on: Klebsiella pneumoniae; assay: Antibacterial activity against Klebsiella pneumoniae after 18 to 24 hrs
[8] = tested on: Streptococcus pyogenes; assay: Antibacterial activity against Streptococcus pyogenes at 30 ug after 24 hrs by disc diffusion method; conditions: read-out: DIZ; outline: as §2
[9] = tested on: Streptococcus pyogenes; assay: Antibacterial activity against Streptococcus pyogenes after 18 to 24 hrs
[10] = tested on: Klebsiella pneumoniae; assay: Antibacterial activity against Klebsiella pneumoniae after 24 hrs by two fold dilution technique; outline: as §1
[11] = tested on: Pseudomonas aeruginosa; assay: Antibacterial activity against Pseudomonas aeruginosa ATCC 27853 after 24 hrs by two fold dilution technique; conditions: ATCC 27853, 24 h; outline: as §1
[12] = tested on: Escherichia coli; assay: Antibacterial activity against Escherichia coli ATCC 25922 after 18 to 24 hrs
[13] = tested on: Klebsiella pneumoniae; assay: Antibacterial activity against Klebsiella pneumoniae at 30 ug after 24 hrs by disc diffusion method; conditions: read-out: DIZ; outline: as §2
[14] = tested on: Streptococcus pyogenes; assay: Antibacterial activity against Streptococcus pyogenes after 24 hrs by two fold dilution technique; outline: as §1
[15] = tested on: Staphylococcus aureus; assay: Antibacterial activity against Staphylococcus aureus ATCC 25923 at 30 ug after 24 hrs by disc diffusion method; conditions: ATCC 25923, 24 h, read-out: DIZ
Outline: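 Disc diffusion. Inoculum of […] c.f.u./ml (0.5 McFarland) spread on sterile nutrient agar plates. 6 mm Whatman no. 1 paper discs, dry-heat sterilised at 140 °C for 1 h, soaked in a known concentration of compound, then placed on the agar. DMSO disc as negative control. Plates inverted, incubated 24 h at 37 °C. Zone of inhibition diameter measured in mm.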

[16] = tested on: Candida albicans; assay: Antifungal activity against Candida albicans after 48 hrs by disk diffusion method
Outline: (§3)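 Agar well diffusion with compounds in DMSO. The dish was lawned with a saline spore suspension, excess decanted, and dried 1 h at 37 °C. Wells were punched. Read-out: inhibition zone in mm. Griseofulvin served as standard and DMSO as negative control.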

[17] = tested on: Talaromyces marneffei; assay: Antifungal activity against Penicillium marneffei after 48 hrs by two fold dilution technique
Outline: (§4)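 Broth MIC. Broth with log two-fold serial dilutions of compound was inoculated with about 1.6 × 10⁴–6 × 10⁴ c.f.u./ml of fungus and incubated 48 h at 35 °C. MIC is the lowest concentration arresting fungal growth.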

[18] = tested on: Talaromyces marneffei; assay: Antifungal activity against Penicillium marneffei after 48 hrs by disk diffusion method; outline: as §3
[19] = tested on: Streptococcus pyogenes; assay: Antibacterial activity against Streptococcus pyogenes after 24 hrs by disc diffusion method; outline: as §2
[20] = tested on: Klebsiella pneumoniae; assay: Antibacterial activity against Klebsiella pneumoniae after 24 hrs by disc diffusion method; outline: as §2
[21] = tested on: Aspergillus fumigatus; assay: Antifungal activity against Aspergillus fumigatus after 48 hrs by two fold dilution technique; outline: as §4
[22] = tested on: Escherichia coli; assay: Antibacterial activity against Escherichia coli ATCC 25922 after 24 hrs by disc diffusion method; outline: as §2
[23] = tested on: Trichophyton mentagrophytes; assay: Antifungal activity against Trichophyton mentagrophytes after 48 hrs by disk diffusion method; outline: as §3
[24] = tested on: Trichophyton mentagrophytes; assay: Ratio of MFC to MIC for Trichophyton mentagrophytes
Outline: (§5)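 MFC: 0.1 ml from each MIC tube was spread on agar and colonies were counted after 48 h at 35 °C. MFC is the lowest concentration killing 99.9% of the inoculum. The MFC/MIC ratio was then calculated to classify activity as fungistatic or fungicidal.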

[25] = tested on: Trichophyton mentagrophytes; assay: Antifungal activity against Trichophyton mentagrophytes after 48 hrs by two fold dilution technique; outline: as §4
[26] = tested on: Talaromyces marneffei; assay: Ratio of MFC to MIC for Penicillium marneffei; outline: as §5
[27] = tested on: Aspergillus fumigatus; assay: Ratio of MFC to MIC for Aspergillus fumigatus; outline: as §5
[28] = tested on: Candida albicans; assay: Antifungal activity against Candida albicans after 48 hrs by two fold dilution technique; outline: as §4
[29] = tested on: Aspergillus fumigatus; assay: Antifungal activity against Aspergillus fumigatus after 48 hrs by disk diffusion method; outline: as §3
[30] = tested on: Staphylococcus aureus; assay: Antibacterial activity against Staphylococcus aureus ATCC 25923 after 24 hrs by disc diffusion method; outline: as §2
[31] = tested on: Pseudomonas aeruginosa; assay: Antibacterial activity against Pseudomonas aeruginosa ATCC 27853 after 24 hrs by disc diffusion method; outline: as §2
[32] = tested on: Candida albicans; assay: Ratio of MFC to MIC for Candida albicans; outline: as §5

Structure (SMILES)	MIC [1] [µg/mL]	MIC [3] [µg/mL]	MBC [4] [µg/mL]	MBC [5] [µg/mL]	MBC [7] [µg/mL]	MBC [9] [µg/mL]	MIC [10] [µg/mL]	MIC [11] [µg/mL]	MBC [12] [µg/mL]	MIC [14] [µg/mL]	diameter of the inhibition zone (DIZ) [16] [mm]	MFC [17] [µg/mL]	MIC [17] [µg/mL]	diameter of the inhibition zone (DIZ) [18] [mm]	diameter of the inhibition zone (DIZ) [19] [mm]	diameter of the inhibition zone (DIZ) [20] [mm]	MFC [21] [µg/mL]	MIC [21] [µg/mL]	diameter of the inhibition zone (DIZ) [22] [mm]	diameter of the inhibition zone (DIZ) [23] [mm]	also measured
O=C(N[C@H](CO)[C@H](O)c1ccc([N+](=O)[O-])cc1)C(Cl)Cl [CHLORAMPHENICOL]	6.25 (≈ 19.3 µM)	6.25 (≈ 19.3 µM)	12.5 (≈ 38.7 µM)	12.5 (≈ 38.7 µM)	12.5 (≈ 38.7 µM)	12.5 (≈ 38.7 µM)	6.25 (≈ 19.3 µM)	6.25 (≈ 19.3 µM)	12.5 (≈ 38.7 µM)	6.25 (≈ 19.3 µM)											zone of inhibition at 30 µg/disc [2]: 27 mm; zone of inhibition at 30 µg/disc [6]: 32 mm; zone of inhibition at 30 µg/disc [8]: 23 mm; zone of inhibition at 30 µg/disc [13]: 19 mm; zone of inhibition at 30 µg/disc [15]: 22 mm
CCCCCC[C@@H](O)C/C=C\CCCCCCCc1nnc(Nc2ccccc2)o1	6.25 (≈ 15.1 µM)	6.25 (≈ 15.1 µM)	50 (≈ 121 µM)	12.5 (≈ 30.2 µM)	6.25 (≈ 15.1 µM)	12.5 (≈ 30.2 µM)	6.25 (≈ 15.1 µM)	6.25 (≈ 15.1 µM)	25 (≈ 60.4 µM)	6.25 (≈ 15.1 µM)	23.3	100 (≈ 242 µM)	12.5 (≈ 30.2 µM)	13.9	21.2	19.7	50 (≈ 121 µM)	12.5 (≈ 30.2 µM)	22.8	17.5	Ratio [24]: 4; MFC [25]: 50 µg/mL (≈ 121 µM); MIC [25]: 12.5 µg/mL (≈ 30.2 µM); Ratio [26]: 8; Ratio [27]: 4; MFC [28]: 100 µg/mL (≈ 242 µM); MIC [28]: 25 µg/mL (≈ 60.4 µM); diameter of the inhibition zone (DIZ) [29]: 20.7 mm; diameter of the inhibition zone (DIZ) [30]: 20.2 mm; diameter of the inhibition zone (DIZ) [31]: 25.6 mm; Ratio [32]: 4
CCCCCCCC/C=C\CCCCCCCc1nnc(Nc2ccccc2)s1	25 (≈ 60.4 µM)	12.5 (≈ 30.2 µM)	25 (≈ 60.4 µM)	25 (≈ 60.4 µM)	50 (≈ 121 µM)	100 (≈ 242 µM)	25 (≈ 60.4 µM)	12.5 (≈ 30.2 µM)	50 (≈ 121 µM)	12.5 (≈ 30.2 µM)	27.2	12.5 (≈ 30.2 µM)	6.25 (≈ 15.1 µM)	16.1	13.1	12.1	25 (≈ 60.4 µM)	6.25 (≈ 15.1 µM)	14.8	20.3	Ratio [24]: 2; MFC [25]: 12.5 µg/mL (≈ 30.2 µM); MIC [25]: 6.25 µg/mL (≈ 15.1 µM); Ratio [26]: 2; Ratio [27]: 4; MFC [28]: 12.5 µg/mL (≈ 30.2 µM); MIC [28]: 6.25 µg/mL (≈ 15.1 µM); diameter of the inhibition zone (DIZ) [29]: 23.8 mm; diameter of the inhibition zone (DIZ) [30]: 12.9 mm; diameter of the inhibition zone (DIZ) [31]: 16.3 mm; Ratio [32]: 2
C=CCCCCCCCCc1nnc(Nc2ccccc2)o1	12.5 (≈ 41.7 µM)	6.25 (≈ 20.9 µM)	50 (≈ 167 µM)	25 (≈ 83.5 µM)	25 (≈ 83.5 µM)	50 (≈ 167 µM)	12.5 (≈ 41.7 µM)	12.5 (≈ 41.7 µM)	50 (≈ 167 µM)	12.5 (≈ 41.7 µM)	24.2	25 (≈ 83.5 µM)	12.5 (≈ 41.7 µM)	15.2	18	16.8	100 (≈ 334 µM)	25 (≈ 83.5 µM)	19.8	16.9	Ratio [24]: 4; MFC [25]: 50 µg/mL (≈ 167 µM); MIC [25]: 12.5 µg/mL (≈ 41.7 µM); Ratio [26]: 2; Ratio [27]: 4; MFC [28]: 50 µg/mL (≈ 167 µM); MIC [28]: 25 µg/mL (≈ 83.5 µM); diameter of the inhibition zone (DIZ) [29]: 20.8 mm; diameter of the inhibition zone (DIZ) [30]: 17.7 mm; diameter of the inhibition zone (DIZ) [31]: 17.3 mm; Ratio [32]: 2
CCCCC/C=C\CC[C@H](O)CCCCCCCc1nnc(Nc2ccccc2)o1	6.25 (≈ 15.1 µM)	12.5 (≈ 30.2 µM)	50 (≈ 121 µM)	12.5 (≈ 30.2 µM)	25 (≈ 60.4 µM)	25 (≈ 60.4 µM)	6.25 (≈ 15.1 µM)	6.25 (≈ 15.1 µM)	25 (≈ 60.4 µM)	6.25 (≈ 15.1 µM)	23.2	100 (≈ 242 µM)	25 (≈ 60.4 µM)	16.3	20.1	20.2	50 (≈ 121 µM)	25 (≈ 60.4 µM)	21.6	18.7	Ratio [24]: 2; MFC [25]: 50 µg/mL (≈ 121 µM); MIC [25]: 25 µg/mL (≈ 60.4 µM); Ratio [26]: 4; Ratio [27]: 2; MFC [28]: 25 µg/mL (≈ 60.4 µM); MIC [28]: 12.5 µg/mL (≈ 30.2 µM); diameter of the inhibition zone (DIZ) [29]: 21.6 mm; diameter of the inhibition zone (DIZ) [30]: 21.1 mm; diameter of the inhibition zone (DIZ) [31]: 19.4 mm; Ratio [32]: 2
